Assay results from different studies.
Lines come from different studies, so protocols differ. pKi: −log10 of the molar value.
ADORA3: Adenosine receptor A3 (ADORA3, Homo sapiens, UniProt P0DMS8)
DRD2: D(2) dopamine receptor (DRD2, Homo sapiens, UniProt P14416)
Liver carboxylesterase: Liver carboxylesterase (Sus scrofa, UniProt Q29550)
MC1R: Melanocyte-stimulating hormone receptor (MC1R, Homo sapiens, UniProt Q01726)

Structure (SMILES) | target | read-out | mode | technique | pH | notes | pKi
CCCC(C)N1CCCn2c1nc1c2c(=O)n(C)c(=O)n1C (stereo not shown) | ADORA3 | ligand displacement |  | radioligand |  | cell membranes | < 5.00
O=C1c2ccccc2CCCN1CCCCN1CCN(c2ccccn2)CC1 | DRD2 | ligand displacement |  | radioligand |  |  | 6.68
CC/C=C\C/C=C\C/C=C\C/C=C\C/C=C\CCCC(=O)O | Liver carboxylesterase | enzyme activity | inhibitor | HPLC | pH 7.4 |  | 6.47
CNC(=O)[C@@]12C[C@@H]1[C@@H](n1cnc3c(NCc4cccc(C#CCCCCc5cn(C67CC8CC(CC(C8)C6)C7)nn5)c4)nc(Cl)nc31)[C@H](O)[C@@H]2O | ADORA3 | ligand displacement |  | radioligand |  | cell membranes | 7.66
NCCCC[C@H](NC(=O)[C@@H]1CCCN1C(=O)[C@@H]1CSSC[C@H](NC(=O)CNC(=O)CNC(=O)CN)C(=O)N[C@@H](Cc2ccc(O)cc2)C(=O)N[C@@H](Cc2ccccc2)C(=O)N[C@@H](CCC(N)=O)C(=O)N[C@@H](CC(N)=O)C(=O)N1)C(=O)NCC(N)=O | Vasopressin V2 receptor (AVPR2, Homo sapiens, UniProt P30518) | ligand displacement |  | radioligand |  | cell membranes | 5.16
C=CN1CCCn2c1nc1c2c(=O)n(C)c(=O)n1C | ADORA3 | ligand displacement |  | radioligand |  | cell membranes | < 5.00
CCCCC[C@H](O)/C=C/[C@H]1[C@H](O)CC(=O)[C@@H]1CCCCCCC(=O)O | Liver carboxylesterase | enzyme activity | inhibitor | HPLC |  |  | < 4.55
C#CCNc1nc(Cl)nc2c1ncn2[C@H]1[C@H](O)[C@H](O)[C@]2(C(=O)NC)C[C@H]12 | ADORA3 | ligand displacement |  | radioligand |  | cell membranes | 8.82
CCCC[C@H](NC(=O)[C@H](CO)NC(=O)[C@H](Cc1ccc(O)cc1)NC(=O)[C@H](CO)NC(C)=O)C(=O)N[C@@H](CCC(=O)O)C(=O)N[C@@H](Cc1c[nH]cn1)C(=O)N[C@@H](C)C(=O)N[C@@H](CCCNC(=N)N)C(=O)N[C@@H](Cc1c[nH]c2ccccc12)C(=O)NCC(=O)N[C@@H](CCCCN)C(=O)N1CCC[C@H]1C(=O)N[C@H](C(=O)NCC(=O)N[C@@H](CCCCN)C(=O)N[C@@H](CCCCN)C(=O)N[C@@H](CCCNC(=N)N)C(N)=O)C(C)C | MC1R | ligand displacement in cells |  | radioligand |  |  | 7.42
COc1cccc(CCC2=NCCN2CCc2ccccc2)c1 | DRD2 | ligand displacement |  | radioligand |  |  | < 5.00
CCCCN1CCC(COC(=O)c2ccc(N)c(OCF)c2)CC1 | 5-hydroxytryptamine receptor 1E (HTR1E, Homo sapiens, UniProt P28566) | cell-free assay |  | radioligand |  |  | < 5.00
CCN1CCCn2c1nc1c2c(=O)n(C)c(=O)n1C | ADORA3 | ligand displacement |  | radioligand |  | cell membranes | < 5.00
CCNC(=O)[C@H]1O[C@@H](n2cnc3c(N)nc(NN=CC4CCC=CO4)nc32)[C@H](O)[C@@H]1O (stereo partly shown) | ADORA3 | ligand displacement |  | radioligand |  |  | 8.20
CC(C)N1CCCn2c1nc1c2c(=O)n(C)c(=O)n1C | ADORA3 | ligand displacement |  | radioligand |  | cell membranes | < 5.00
OC[C@H]1OC(O)[C@H](O)[C@@H](O)[C@H]1O (stereo partly shown) | Alpha-galactosidase A (GLA, Homo sapiens, UniProt P06280) | enzyme activity | inhibitor |  |  |  | 1.80
CCCCCC(C)N1CCCn2c1nc1c2c(=O)n(C)c(=O)n1C (stereo not shown) | ADORA3 | ligand displacement |  | radioligand |  | cell membranes | < 5.00
CCCCC[C@H](O)/C=C/[C@H]1C=CC(=O)[C@@H]1C/C=C\CCCC(=O)O | Liver carboxylesterase | enzyme activity | inhibitor | HPLC | pH 7.4 |  | 4.92
CCCCCCN1CCCn2c1nc1c2c(=O)n(C)c(=O)n1C | ADORA3 | ligand displacement |  | radioligand |  | cell membranes | < 5.00
CC[C@H](C)[C@H](NC(=O)CN)C(=O)N[C@H](C(=O)N[C@@H](CC(N)=O)C(=O)N[C@H](C(=O)N[C@@H](CC(C)C)C(=O)N[C@@H](CCC(N)=O)C(=O)N[C@@H](CCCCN)C(=O)N[C@@H](Cc1ccc(O)cc1)C(=O)N[C@@H](Cc1ccc(O)cc1)C(=O)N[C@@H](CO)C(=O)N[C@@H](CCCNC(=N)N)C(=O)N[C@H](C(=O)N[C@@H](CCCNC(=N)N)C(=O)NCC(=O)NCC(=O)N[C@@H](CCCNC(=N)N)C(=O)N[C@H]1CSSC[C@@H](C(=O)N[C@@H](CO)C(=O)N[C@H](C(=O)N[C@@H](CCCNC(=N)N)C(=O)NCC(=O)N[C@@H](CCCNC(=N)N)C(=O)N[C@@H](CCCCN)C(=O)N[C@@H](CO)C(=O)N[C@@H](CO)C(=O)N[C@@H](CCCNC(=N)N)C(=O)N[C@@H](CCCNC(=N)N)C(=O)N[C@@H](CCCCN)C(=O)N[C@@H](CCCCN)C(N)=O)[C@@H](C)O)NC(=O)[C@H](CCCCN)NC(=O)CNC(=O)[C@H]([C@@H](C)CC)NC(=O)[C@H](CCC(N)=O)NC(=O)[C@H](CCC(=O)O)NC(=O)[C@H](CCC(=O)O)NC(=O)[C@H](CCCCN)NC(=O)[C@@H]2CCCN2C(=O)[C@H](CC(C)C)NC(=O)[C@H](CO)NC(=O)[C@H](CO)NC(=O)[C@H](CC(C)C)NC(=O)[C@H](C(C)C)NC(=O)[C@H](C)NC1=O)C(C)C)[C@@H](C)O)[C@@H](C)CC | MC1R | ligand displacement in cells |  |  |  |  | 6.43
